# Data reported in ChEMBL document CHEMBL3822431, “Hydroxychalcone inhibitors of Streptococcus mutans glucosyl transferases and biofilms as potential anticaries agents” (Bioorg Med Chem Lett, 2016).
# Target: T1, Glucosyltransferase-SI (Streptococcus mutans serotype c (strain ATCC 700610 / UA159)) (UniProt P13470)
# T1 sequence (whole entry): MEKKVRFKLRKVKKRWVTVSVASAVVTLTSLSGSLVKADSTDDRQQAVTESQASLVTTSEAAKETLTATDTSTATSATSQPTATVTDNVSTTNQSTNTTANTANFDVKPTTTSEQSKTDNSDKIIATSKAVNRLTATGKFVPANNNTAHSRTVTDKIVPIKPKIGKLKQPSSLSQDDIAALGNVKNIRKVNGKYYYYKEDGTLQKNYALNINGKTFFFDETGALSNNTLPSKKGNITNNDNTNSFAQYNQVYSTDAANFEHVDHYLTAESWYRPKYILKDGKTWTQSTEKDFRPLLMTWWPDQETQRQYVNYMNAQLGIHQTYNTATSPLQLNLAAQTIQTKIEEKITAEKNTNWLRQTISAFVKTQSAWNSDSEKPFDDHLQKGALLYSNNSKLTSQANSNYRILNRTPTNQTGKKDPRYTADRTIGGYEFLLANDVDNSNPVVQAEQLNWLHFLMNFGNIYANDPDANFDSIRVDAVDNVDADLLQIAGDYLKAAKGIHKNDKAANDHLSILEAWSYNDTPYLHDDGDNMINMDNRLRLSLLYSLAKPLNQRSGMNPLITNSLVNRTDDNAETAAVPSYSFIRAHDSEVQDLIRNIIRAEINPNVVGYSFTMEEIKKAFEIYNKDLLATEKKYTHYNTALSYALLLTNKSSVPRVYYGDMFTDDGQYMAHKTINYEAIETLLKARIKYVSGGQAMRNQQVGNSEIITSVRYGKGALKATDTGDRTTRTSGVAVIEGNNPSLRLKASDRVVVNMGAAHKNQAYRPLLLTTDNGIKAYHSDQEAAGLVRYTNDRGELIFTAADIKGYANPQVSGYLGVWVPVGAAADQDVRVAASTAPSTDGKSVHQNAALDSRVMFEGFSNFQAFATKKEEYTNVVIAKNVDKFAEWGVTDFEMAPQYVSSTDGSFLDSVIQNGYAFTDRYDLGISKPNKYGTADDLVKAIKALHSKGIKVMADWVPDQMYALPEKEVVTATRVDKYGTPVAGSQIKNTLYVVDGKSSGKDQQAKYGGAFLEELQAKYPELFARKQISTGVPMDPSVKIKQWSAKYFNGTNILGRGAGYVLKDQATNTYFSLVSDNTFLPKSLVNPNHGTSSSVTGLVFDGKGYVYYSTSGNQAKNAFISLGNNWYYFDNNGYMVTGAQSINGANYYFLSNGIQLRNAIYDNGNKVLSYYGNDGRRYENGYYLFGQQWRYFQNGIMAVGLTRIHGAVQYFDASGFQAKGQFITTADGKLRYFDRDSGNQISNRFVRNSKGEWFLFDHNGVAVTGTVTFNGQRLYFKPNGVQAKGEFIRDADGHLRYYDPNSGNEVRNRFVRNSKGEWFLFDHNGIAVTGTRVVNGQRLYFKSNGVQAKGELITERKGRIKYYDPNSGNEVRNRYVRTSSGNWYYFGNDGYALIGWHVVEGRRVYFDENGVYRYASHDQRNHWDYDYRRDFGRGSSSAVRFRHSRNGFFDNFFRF
# Assay: Inhibition of Wild-type Streptococcus mutans UA159 glucosyltransferase C by zymography
# Outline: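 S. mutans UA159 wild type co-incubated with compound at different concentrations; Gtfs concentrated from supernatants, separated by SDS-PAGE and assayed by zymography, glucan band intensity reflecting enzyme activity.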
smiles,measurement,value
O=C(/C=C\c1ccc(O)cc1O)c1cccc(O)c1,inhibition,Dose-dependent effect
